Key:
[1] = tested on: AGS; assay: Induction of apoptosis in human AGS cells assessed as late apoptotic cells at 0.2 uM measured after 48 hrs FITC-A/PE-A staining based flow cytometry (reference value: 1.89 to 3.49%); type: functional
[2] = tested on: MGC-803; assay: Cell cycle arrest in human MGC803 cells assessed as increase in accumulation at G1-phase measured after 24 hrs by propidium iodide staining based flow cytometry; type: functional
[3] = tested on: MGC-803; assay: Cytotoxicity against human MGC803 cells assessed as reduction in cell viability measured after 72 hrs by CCK8 assay; type: functional, cell-based; conditions: MGC-803, 72 h
Method in brief: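 MGC803 or AGS cells (RPMI 1640, 10% FBS, 5% CO₂, 37 °C) plated at 3 × 10³ per well overnight, then exposed to 0.1–10 μM for 72 h. Viability was read by CCK8 absorbance at 450 nm, and IC₅₀ was calculated from the concentration series.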

[4] = tested on: MGC-803; assay: Cell cycle arrest in human MGC803 cells assessed as accumulation at S-phase at 0.2 uM measured after 24 hrs by propidium iodide staining based flow cytometry (reference value: 33%); type: functional
[5] = tested on: AGS; assay: Induction of apoptosis in human AGS cells assessed as viable cells at 5 uM measured after 48 hrs FITC-A/PE-A staining based flow cytometry (reference value: 92.05 to 93.85%); type: functional; conditions: read-out: Activity
[6] = tested on: MGC-803; assay: Induction of apoptosis in human MGC803 cells assessed as necrotic cells at 1 uM measured after 48 hrs FITC-A/PE-A staining based flow cytometry (reference value: 0.9 to 2.18%); type: functional
[7] = tested on: MGC-803; assay: Induction of apoptosis in human MGC803 cells assessed as necrotic cells at 0.2 uM measured after 48 hrs FITC-A/PE-A staining based flow cytometry (reference value: 0.9 to 2.18%); type: functional
[8] = tested on: MGC-803; assay: Cell cycle arrest in human MGC803 cells assessed as accumulation at S-phase at 0.5 uM measured after 24 hrs by propidium iodide staining based flow cytometry (reference value: 33%); type: functional
[9] = tested on: AGS; assay: Induction of apoptosis in human AGS cells assessed as necrotic cells at 5 uM measured after 48 hrs FITC-A/PE-A staining based flow cytometry (reference value: 1.35 to 2.69%); type: functional
[10] = tested on: MGC-803; assay: Cell cycle arrest in human MGC803 cells assessed as accumulation at G2/M-phase at 0.2 uM measured after 24 hrs by propidium iodide staining based flow cytometry (reference value: 22%); type: functional
[11] = tested on: AGS; assay: Induction of apoptosis in human AGS cells assessed as late apoptotic cells at 0.5 uM measured after 48 hrs FITC-A/PE-A staining based flow cytometry (reference value: 1.89 to 3.49%); type: functional
[12] = tested on: MGC-803; assay: Induction of apoptosis in human MGC803 cells assessed as early apoptotic cells at 1 uM measured after 48 hrs FITC-A/PE-A staining based flow cytometry (reference value: 0.59 to 3.54%); type: functional
[13] = tested on: AGS; assay: Induction of apoptosis in human AGS cells assessed as necrotic cells at 1 uM measured after 48 hrs FITC-A/PE-A staining based flow cytometry (reference value: 1.35 to 2.69%); type: functional
[14] = tested on: MGC-803; assay: Induction of apoptosis in human MGC803 cells assessed as late apoptotic cells at 5 uM measured after 48 hrs FITC-A/PE-A staining based flow cytometry (reference value: 0.67 to 0.82%); type: functional
[15] = tested on: MGC-803; assay: Induction of apoptosis in human MGC803 cells assessed as viable cells at 5 uM measured after 48 hrs FITC-A/PE-A staining based flow cytometry (reference value: 94.89 to 96.41%); type: functional; conditions: MGC-803, 48 h, read-out: Activity
[16] = tested on: AGS; assay: Induction of apoptosis in human AGS cells assessed as necrotic cells at 0.2 uM measured after 48 hrs FITC-A/PE-A staining based flow cytometry (reference value: 1.35 to 2.69%); type: functional
[17] = tested on: MGC-803; assay: Cell cycle arrest in human MGC803 cells assessed as accumulation at G2/M-phase at 0.5 uM measured after 24 hrs by propidium iodide staining based flow cytometry (reference value: 22%); type: functional
[18] = tested on: AGS; assay: Induction of apoptosis in human AGS cells assessed as early apoptotic cells at 0.2 uM measured after 48 hrs FITC-A/PE-A staining based flow cytometry (reference value: 1.77 to 2.91%); type: functional
[19] = tested on: MGC-803; assay: Induction of apoptosis in human MGC803 cells assessed as early apoptotic cells at 0.2 uM measured after 48 hrs FITC-A/PE-A staining based flow cytometry (reference value: 0.59 to 3.54%); type: functional
[20] = tested on: MGC-803; assay: Cell cycle arrest in human MGC803 cells assessed as accumulation at G1-phase at 0.2 uM measured after 24 hrs by propidium iodide staining based flow cytometry (reference value: 45%); type: functional
[21] = tested on: MGC-803; assay: Induction of apoptosis in human MGC803 cells assessed as necrotic cells at 5 uM measured after 48 hrs FITC-A/PE-A staining based flow cytometry (reference value: 0.9 to 2.18%); type: functional
[22] = tested on: AGS; assay: Induction of apoptosis in human AGS cells assessed as necrotic cells at 0.5 uM measured after 48 hrs FITC-A/PE-A staining based flow cytometry (reference value: 1.35 to 2.69%); type: functional
[23] = tested on: MGC-803; assay: Induction of apoptosis in human MGC803 cells assessed as viable cells at 0.5 uM measured after 48 hrs FITC-A/PE-A staining based flow cytometry (reference value: 94.89 to 96.41%); type: functional; conditions: MGC-803, 48 h, read-out: Activity
[24] = tested on: AGS; assay: Induction of apoptosis in human AGS cells measured after 48 hrs FITC-A/PE-A staining based flow cytometry; type: functional, cell-based
[25] = tested on: MGC-803; assay: Cell cycle arrest in human MGC803 cells assessed as accumulation at G1-phase at 1 uM measured after 24 hrs by propidium iodide staining based flow cytometry (reference value: 45%); type: functional
[26] = tested on: AGS; assay: Induction of apoptosis in human AGS cells assessed as late apoptotic cells at 5 uM measured after 48 hrs FITC-A/PE-A staining based flow cytometry (reference value: 1.89 to 3.49%); type: functional
[27] = tested on: AGS; assay: Induction of apoptosis in human AGS cells assessed as early apoptotic cells at 0.5 uM measured after 48 hrs FITC-A/PE-A staining based flow cytometry (reference value: 1.77 to 2.91%); type: functional
[28] = tested on: MGC-803; assay: Induction of apoptosis in human MGC803 cells assessed as late apoptotic cells at 0.5 uM measured after 48 hrs FITC-A/PE-A staining based flow cytometry (reference value: 0.9 to 2.18%); type: functional
[29] = tested on: AGS; assay: Induction of apoptosis in human AGS cells assessed as early apoptotic cells at 5 uM measured after 48 hrs FITC-A/PE-A staining based flow cytometry (reference value: 1.77 to 2.91%); type: functional
[30] = tested on: AGS; assay: Induction of apoptosis in human AGS cells assessed as viable cells at 0.2 uM measured after 48 hrs FITC-A/PE-A staining based flow cytometry (reference value: 92.05 to 93.85%); type: functional; conditions: read-out: Activity
[31] = tested on: AGS; assay: Induction of apoptosis in human AGS cells assessed as late apoptotic cells at 1 uM measured after 48 hrs FITC-A/PE-A staining based flow cytometry (reference value: 1.89 to 3.49%); type: functional
[32] = tested on: MGC-803; assay: Induction of apoptosis in human MGC803 cells assessed as late apoptotic cells at 1 uM measured after 48 hrs FITC-A/PE-A staining based flow cytometry (reference value: 0.67 to 0.82%); type: functional

CC[C@H](C)/C=C/C1=CC2=C(Cl)C(=O)[C@@]3(C)OC(=O)C(C(=O)[C@@H](C)[C@@H](C)O)=C3C2=CN1C/C=C(\C)CCC=C(C)C
Activity [1]: 2.69%
Activity [2]: Dose-dependent effect
IC50 [3]: 460 nM
Activity [4]: 30%
viability at 5 µM [5]: 8.93%
Activity [6]: 6.01%
Activity [7]: 4.06%
Activity [8]: 28%
Activity [9]: 2.44%
Activity [10]: 23%
Activity [11]: 3.01%
Activity [12]: 4.16%
Activity [13]: 3.36%
Activity [14]: 68.63%
viability at 5 µM [15]: 20.1%
Activity [16]: 1.37%
Activity [17]: 24%
Activity [18]: 2.78%
Activity [19]: 2.96%
Activity [20]: 48%
Activity [21]: 5.03%
Activity [22]: 2.85%
viability at 0.5 µM [23]: 91.3%
Activity [24]: Dose-dependent effect
Activity [25]: 58%
Activity [26]: 86.77%
Activity [27]: 5.89%
Activity [28]: 2.85%
Activity [29]: 1.86%
viability at 0.2 µM [30]: 93.2%
Activity [31]: 35.16%
Activity [32]: 18.17%
